The values below come from ChEMBL document CHEMBL1126176, “Synthetic modification of a novel microbial ionophore: exploration of anticoccidial structure-activity relationships” (J Med Chem, 1992).

Assay [1] is filed under the species Gallus gallus. The experiment in a line: Minimum concentration of the compound(ppm) in feed which provides control of Eimeria tenella lesions equivalent to noninfected, nonmedicated birds. It is filed as functional. An outline of the steps:
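Drug is given continuously in feed to E. tenella-infected birds from 1 day before infection. Birds are killed 6 days after infection and lesions are scored. The value is the lowest feed level (ppm) giving lesion control equal to noninfected, nonmedicated birds.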

Assay [2] is filed under the species Gallus gallus. Description: In vitro concentration of compound to inhibit growth of Eimeria tenella by 50% […]. It is filed as functional, organism-based. An outline of the steps: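 E. tenella grown in vitro with drug. Growth is compared with nonmedicated controls. The value is the drug concentration (ppm) that inhibits growth by 50%.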

Regarding `CO[C@@H]1[C@@H](O[C@H]2CC[C@H](OC)[C@@H](C)O2)[C@H](C)[C@@](O)(C(C)C(=O)[O-])O[C@H]1[C@H](C)[C@H]1O[C@@]2(CC[C@@](C)([C@H]3CC[C@@](C)([C@@H]4O[C@@H]([C@H]5O[C@](C)(O)[C@H](C)C[C@@H]5C)C[C@@H]4O[C@H]4CC[C@H](OC)[C@@H](C)O4)O3)O2)C[C@H](O)[C@H]1C.[Na+]` (stereo partly drawn), the MEC in the assay filed under Gallus gallus [1] was determined as 7.5 p.p.m. In addition, in the assay filed under Gallus gallus [2], the IC50 came to 0.03 p.p.m.

For the compound `C#CCC(C(=O)[O-])[C@@]1(O)O[C@@H]([C@H](C)[C@H]2O[C@@]3(CC[C@@](C)([C@H]4CC[C@@](C)([C@@H]5O[C@@H]([C@H]6O[C@](C)(O)[C@H](C)C[C@@H]6C)C[C@@H]5O[C@H]5CC[C@H](OC)[C@@H](C)O5)O4)O3)C[C@H](O)[C@H]2C)[C@H](OC)[C@@H](O[C@H]2CC[C@H](OC)[C@@H](C)O2)[C@@H]1C.[Na+]` (stereo in doubt; 2e), the MEC in the assay filed under Gallus gallus [1] is more than 60 p.p.m.

For the compound `CO[C@@H]1[C@@H](O[C@H]2CC[C@H](OC)[C@@H](C)O2)[C@H](C)[C@@](O)(CC(=O)[O-])O[C@H]1[C@H](C)[C@H]1O[C@@]2(CC[C@@](C)([C@H]3CC[C@@](C)([C@@H]4O[C@@H]([C@@H](O)[C@@H](C)C[C@@H](C)[C@@H](C)O)C[C@@H]4O[C@H]4CC[C@H](OC)[C@@H](C)O4)O3)O2)C[C@H](O)[C@H]1C.[Na+]`, the MEC in the assay listed under Gallus gallus [1] was determined as 80 p.p.m. The compound also had an IC50 in the assay listed under Gallus gallus [2] of 0.05 p.p.m.

For the compound `C=CCC(C(=O)[O-])[C@@]1(O)O[C@@H]([C@H](C)[C@H]2O[C@@]3(CC[C@@](C)([C@H]4CC[C@@](C)([C@@H]5O[C@@H]([C@H]6O[C@](C)(O)[C@H](C)C[C@@H]6C)C[C@@H]5O[C@H]5CC[C@H](OC)[C@@H](C)O5)O4)O3)C[C@H](O)[C@H]2C)[C@H](OC)[C@@H](O[C@H]2CC[C@H](OC)[C@@H](C)O2)[C@@H]1C.[Na+]` (stereo partly drawn), the MEC in the assay filed under Gallus gallus [1] amounted to 60 p.p.m. The same compound registered an IC50 in the assay listed under Gallus gallus [2] of 0.01 p.p.m.

Consider `CO[C@@H]1[C@@H](O[C@H]2CC[C@H](OC)[C@@H](C)O2)[C@H](C)[C@@](O)(CC(=O)[O-])O[C@H]1[C@H](C)[C@H]1O[C@@]2(CC[C@@](C)([C@H]3CC[C@@](C)([C@@H]4O[C@@H]([C@H]5O[C@](C)(O)[C@H](C)C[C@@H]5C)C[C@@H]4O[C@H]4CC[C@H](OC)[C@@H](C)O4)O3)O2)C[C@H](O)[C@H]1C.[Na+]` [IONOPHORE], for which the MEC in the assay filed under Gallus gallus [1] worked out at 15 p.p.m. In the assay listed under Gallus gallus [2], the IC50 was determined as 0.03 p.p.m.

Regarding `CCC(C(=O)[O-])[C@@]1(O)O[C@@H]([C@H](C)[C@H]2O[C@@]3(CC[C@@](C)([C@H]4CC[C@@](C)([C@@H]5O[C@@H]([C@H]6O[C@](C)(O)[C@H](C)C[C@@H]6C)C[C@@H]5O[C@H]5CC[C@H](OC)[C@@H](C)O5)O4)O3)C[C@H](O)[C@H]2C)[C@H](OC)[C@@H](O[C@H]2CC[C@H](OC)[C@@H](C)O2)[C@@H]1C.[Na+]` (stereo partly drawn), the MEC in the assay filed under Gallus gallus [1] was 30 p.p.m.

As for `C#CCC(C(=O)[O-])[C@@]1(O)O[C@@H]([C@H](C)[C@H]2O[C@@]3(CC[C@@](C)([C@H]4CC[C@@](C)([C@@H]5O[C@@H]([C@H]6O[C@](C)(O)[C@H](C)C[C@@H]6C)C[C@@H]5O[C@H]5CC[C@H](OC)[C@@H](C)O5)O4)O3)C[C@H](O)[C@H]2C)[C@H](OC)[C@@H](O[C@H]2CC[C@H](OC)[C@@H](C)O2)[C@@H]1C.[Na+]` (stereo in doubt; 2f), the MEC in the assay listed under Gallus gallus [1] was determined as 60 p.p.m. The compound further came in with an IC50 in the assay filed under Gallus gallus [2] of 0.01 p.p.m.

Consider `CO[C@@H]1[C@@H](O[C@H]2CC[C@H](OC)[C@@H](C)O2)[C@H](C)[C@@](O)(CC(=O)[O-])O[C@H]1[C@H](C)[C@H]1O[C@@]2(CC[C@@](C)([C@H]3CC[C@@](C)([C@@H]4O[C@@H]([C@H]5O[C@](C)(OC)[C@H](C)C[C@@H]5C)C[C@@H]4O[C@H]4CC[C@H](OC)[C@@H](C)O4)O3)O2)C[C@H](O)[C@H]1C.[Na+]`, for which the MEC in the assay listed under Gallus gallus [1] was determined as 50 p.p.m. In the assay listed under Gallus gallus [2], this compound yielded an IC50 of 0.02 p.p.m.

Consider `CO[C@@H]1[C@@H](O[C@H]2CC[C@H](OC)[C@@H](C)O2)[C@H](C)[C@@](O)(CC(=O)[O-])O[C@H]1[C@H](C)[C@H]1O[C@@]2(CC[C@@](C)([C@H]3CC[C@@](C)([C@@H]4O[C@@H]([C@@H](O)[C@@H](C)C[C@@H](C)C(C)(C)O)C[C@@H]4O[C@H]4CC[C@H](OC)[C@@H](C)O4)O3)O2)C[C@H](O)[C@H]1C.[Na+]`, for which the MEC in the assay filed under Gallus gallus [1] is on record as more than 120 p.p.m. For the same compound, the IC50 in the assay listed under Gallus gallus [2] turned out to be 0.03 p.p.m.

`CO[C@@H]1[C@@H](O)[C@H](C)[C@@](O)(CC(=O)[O-])O[C@H]1[C@H](C)[C@H]1O[C@@]2(CC[C@@](C)([C@H]3CC[C@@](C)([C@@H]4O[C@@H]([C@H]5O[C@](C)(O)[C@H](C)C[C@@H]5C)C[C@@H]4O[C@H]4CC[C@H](OC)[C@@H](C)O4)O3)O2)C[C@H](O)[C@H]1C.[Na+]` [SEMDURAMICIN SODIUM]: the MEC in the assay filed under Gallus gallus [1] came out at 25 p.p.m. Moreover, the IC50 in the assay listed under Gallus gallus [2] is given as 0.03 p.p.m.

Consider `CO[C@@H]1[C@@H](O[C@H]2CC[C@H](OC)[C@@H](C)O2)[C@H](C)[C@](CC(=O)[O-])(OC)O[C@H]1[C@H](C)[C@H]1O[C@@]2(CC[C@@](C)([C@H]3CC[C@@](C)([C@@H]4O[C@@H]([C@H]5O[C@](C)(O)[C@H](C)C[C@@H]5C)C[C@@H]4O[C@H]4CC[C@H](OC)[C@@H](C)O4)O3)O2)C[C@H](O)[C@H]1C.[Na+]`, for which the MEC in the assay listed under Gallus gallus [1] is recorded as 120 p.p.m.

Regarding `CO[C@@H]1[C@@H](O)[C@H](C)[C@@](O)(CC(=O)[O-])O[C@H]1[C@H](C)[C@H]1O[C@@]2(CC[C@@](C)([C@H]3CC[C@@](C)([C@@H]4O[C@@H]([C@H]5O[C@](C)(O)[C@H](C)C[C@@H]5C)C[C@@H]4O)O3)O2)C[C@H](O)[C@H]1C.[Na+]`, the MEC in the assay filed under Gallus gallus [1] was more than 50 p.p.m. Besides, the IC50 in the assay listed under Gallus gallus [2] is more than 1 p.p.m.

For the compound `CCCC(C(=O)[O-])[C@@]1(O)O[C@@H]([C@H](C)[C@H]2O[C@@]3(CC[C@@](C)([C@H]4CC[C@@](C)([C@@H]5O[C@@H]([C@H]6O[C@](C)(O)[C@H](C)C[C@@H]6C)C[C@@H]5O[C@H]5CC[C@H](OC)[C@@H](C)O5)O4)O3)C[C@H](O)[C@H]2C)[C@H](OC)[C@@H](O[C@H]2CC[C@H](OC)[C@@H](C)O2)[C@@H]1C.[Na+]` (stereo partly drawn), in the assay listed under Gallus gallus [1], the MEC amounted to 60 p.p.m. Besides, the IC50 in the assay filed under Gallus gallus [2] was 0.01 p.p.m.
